Data published in ChEMBL document CHEMBL1154428, “Cloning, nucleotide sequencing, and analysis of the AcrAB-TolC efflux pump of Enterobacter cloacae and determination of its involvement in antibiotic resistance in a clinical isolate” (2007).
In brackets after ≈: the same amount, converted by molar mass.

Experiments:
Enterobacter cloacae [1] = test: Antibacterial activity against drug-resistant AcrAB-TolC efflux pump deficient Enterobacter cloacae EcdeltaacrA isolate expressing pAP3 plasmid containing Enterobacter aerogenes acrR gene by Etest; assay type: functional
Enterobacter cloacae [2] = test: Antibacterial activity against drug-resistant AcrAB-TolC efflux pump deficient Enterobacter cloacae EcdeltaacrA isolate by Etest; assay type: functional
Enterobacter cloacae [3] = test: Antibacterial activity against drug-resistant Enterobacter cloacae EcDC64 isolate expressing AcrAB-TolC efflux pump in presence of 20 ug/ml efflux pump inhibitor Phe-Arg-beta-naphthylamide by Etest
Enterobacter cloacae [4] = test: Antibacterial activity against drug-resistant AcrAB-TolC efflux pump deficient Enterobacter cloacae EcdeltaacrA isolate expressing pACYC184 plasmid by Etest; assay type: functional
Enterobacter cloacae [5] = test: Antibacterial activity against drug-resistant AcrAB-TolC efflux pump deficient Enterobacter cloacae EcdeltaacrA isolate expressing pAP2 plasmid containing Enterobacter cloacae acrA gene by Etest; assay type: functional
Enterobacter cloacae [6] = test: Antibacterial activity against drug-resistant AcrAB-TolC efflux pump deficient Enterobacter cloacae EcdeltaacrA isolate expressing pBGS18 plasmid by Etest; assay type: functional
Enterobacter cloacae [7] = test: Antibacterial activity against drug-resistant Enterobacter cloacae EcDC64 isolate expressing AcrAB-TolC efflux pump by Etest; assay type: functional
Enterobacter cloacae [8] = test: Antibacterial activity against drug-resistant AcrAB-TolC efflux pump deficient Enterobacter cloacae EcdeltaacrA isolate in presence of 20 ug/ml efflux pump inhibitor Phe-Arg-beta-naphthylamide by Etest; assay type: functional
Enterobacter cloacae [9] = test: Antibacterial activity against drug-resistant AcrAB-TolC efflux pump deficient Enterobacter cloacae EcdeltaacrA isolate expressing pAP2 plasmid containing Enterobacter cloacae acrA gene by standard disk diffusion method; assay type: functional
Procedure, shortened: (§1)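 Standard disk diffusion on Mueller-Hinton agar with telithromycin, fusidic acid, novobiocin, nalidixic acid, rifampin and norfloxacin disks. The read-out is the inhibition zone diameter in mm. The acrA-deleted strain was complemented with acrA on pAP-2, and pACYC184 served as the empty vector.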

Enterobacter cloacae [10] = test: Antibacterial activity against drug-resistant Enterobacter cloacae EcDC64 isolate expressing pBGS18 plasmid by standard disk diffusion method
Enterobacter cloacae [11] = test: Antibacterial activity against drug-resistant AcrAB-TolC efflux pump deficient Enterobacter cloacae EcdeltaacrA isolate by standard disk diffusion method; assay type: functional; procedure, shortened: as §1
Enterobacter cloacae [12] = test: Antibacterial activity against drug-resistant Enterobacter cloacae EcDC64 isolate expressing pAP3 plasmid containing Enterobacter aerogenes acrR gene by standard disk diffusion method
Enterobacter cloacae [13] = test: Antibacterial activity against drug-resistant AcrAB-TolC efflux pump deficient Enterobacter cloacae EcdeltaacrA isolate in presence of 20 ug/ml efflux pump inhibitor Phe-Arg-beta-naphthylamide by standard disk diffusion method; assay type: functional; procedure, shortened: as §1
Enterobacter cloacae [14] = test: Antibacterial activity against drug-resistant AcrAB-TolC efflux pump deficient Enterobacter cloacae EcdeltaacrA isolate expressing pACYC184 plasmid by standard disk diffusion method; assay type: functional; procedure, shortened: as §1
Enterobacter cloacae [15] = test: Antibacterial activity against drug-resistant Enterobacter cloacae EcDC64 isolate expressing AcrAB-TolC efflux pump by standard disk diffusion method; assay type: functional; procedure, shortened: as §1
Enterobacter cloacae [16] = test: Antibacterial activity against drug-resistant Enterobacter cloacae EcDC64 isolate expressing AcrAB-TolC efflux pump in presence of 20 ug/ml efflux pump inhibitor Phe-Arg-beta-naphthylamide by standard disk diffusion method; assay type: functional; procedure, shortened: as §1

| Compound | MIC (Enterobacter cloacae [1]) [µg/mL] | MIC (Enterobacter cloacae [2]) [µg/mL] | MIC (Enterobacter cloacae [3]) [µg/mL] | MIC (Enterobacter cloacae [4]) [µg/mL] | MIC (Enterobacter cloacae [5]) [µg/mL] | MIC (Enterobacter cloacae [6]) [µg/mL] | MIC (Enterobacter cloacae [7]) [µg/mL] | MIC (Enterobacter cloacae [8]) [µg/mL] | inhibition zone (IZ) (Enterobacter cloacae [9]) [mm] | inhibition zone (IZ) (Enterobacter cloacae [10]) [mm] | inhibition zone (IZ) (Enterobacter cloacae [11]) [mm] | inhibition zone (IZ) (Enterobacter cloacae [12]) [mm] | inhibition zone (IZ) (Enterobacter cloacae [13]) [mm] | inhibition zone (IZ) (Enterobacter cloacae [14]) [mm] | inhibition zone (IZ) (Enterobacter cloacae [15]) [mm] | inhibition zone (IZ) (Enterobacter cloacae [16]) [mm] |
| --- | --- | --- | --- | --- | --- | --- | --- | --- | --- | --- | --- | --- | --- | --- | --- | --- |
| CC(=O)NC[C@H]1CN(c2ccc(N3CCOCC3)c(F)c2)C(=O)O1 [LINEZOLID] | > 256 | 8 (≈ 23.7 µM) | 4 | 4 (≈ 11.9 µM) | > 256 | > 256 | > 256 | 0.5 |  |  |  |  |  |  |  |  |
| CC(=O)O[C@H]1C[C@@]2(C)[C@@H](C[C@@H](O)[C@H]3[C@@]4(C)CC[C@@H](O)[C@@H](C)[C@@H]4CC[C@@]32C)/C1=C(\CCC=C(C)C)C(=O)O [FUSIDIC ACID] |  |  |  |  |  |  |  |  | 0 | 0 | 0 | 0 | 26 | 0 | 0 | >40 |
| CCn1cc(C(=O)O)c(=O)c2ccc(C)nc21 [NALIDIXIC ACID] |  |  |  |  |  |  |  |  | 12 | 21 | 33 | 29 | 40 | 30 | 24 | 27 |
| NC[C@H]1O[C@H](O[C@H]2[C@H](O)[C@@H](O[C@H]3O[C@H](CO)[C@@H](O)[C@H](N)[C@H]3O)[C@H](N)C[C@@H]2N)[C@H](N)C[C@@H]1O [TOBRAMYCIN] | 0.38 (≈ 0.813 µM) | 0.125 (≈ 0.267 µM) | 0.5 | 0.25 (≈ 0.535 µM) | 1.5 (≈ 3.21 µM) | 1 (≈ 2.14 µM) | 1.5 (≈ 3.21 µM) | 0.047 |  |  |  |  |  |  |  |  |
| CO[C@@]1(NC(=O)Cc2cccs2)C(=O)N2C(C(=O)O)=C(COC(N)=O)CS[C@@H]21 [CEFOXITIN] | > 256 | > 256 | > 256 | > 256 | > 256 | > 256 | > 256 | > 256 |  |  |  |  |  |  |  |  |
| CO/N=C(\C(=O)N[C@@H]1C(=O)N2C(C(=O)O)=C(COC(C)=O)CS[C@H]12)c1csc(N)n1 [CEFOTAXIME] | > 256 | > 256 | > 256 | > 256 | > 256 | > 256 | > 256 | 8 |  |  |  |  |  |  |  |  |
| CO/N=C(\C(=O)N[C@@H]1C(=O)N2C(C(=O)O)=C(COC(N)=O)CS[C@H]12)c1ccco1 [CEFUROXIME] | > 256 | > 256 | > 256 | > 256 | > 256 | > 256 | > 256 | 48 |  |  |  |  |  |  |  |  |
| CC[C@H]1OC(=O)[C@H](C)C(=O)[C@H](C)[C@@H](O[C@@H]2O[C@H](C)C[C@H](N(C)C)[C@H]2O)[C@](C)(OC)C[C@@H](C)C(=O)[C@H](C)[C@H]2N(CCCCn3cnc(-c4cccnc4)c3)C(=O)O[C@]12C [TELITHROMYCIN] |  |  |  |  |  |  |  |  | 13 | 10 | 19 | 12 | 34 | 18 | 9 | 32 |
| CCN1CCN(C(=O)N[C@@H](C(=O)N[C@@H]2C(=O)N3[C@@H]2SC(C)(C)[C@@H]3C(=O)O)c2ccccc2)C(=O)C1=O [PIPERACILLIN] | 96 (≈ 185 µM) | 192 (≈ 371 µM) | 192 | > 256 | > 256 | > 256 | > 256 | 6 |  |  |  |  |  |  |  |  |
| CC[C@H]1OC(=O)[C@H](C)[C@@H](O[C@H]2C[C@@](C)(OC)[C@@H](O)[C@H](C)O2)[C@H](C)[C@@H](O[C@@H]2O[C@H](C)C[C@H](N(C)C)[C@H]2O)[C@](C)(O)C[C@@H](C)C(=O)[C@H](C)[C@@H](O)[C@]1(C)O [ERYTHROMYCIN] | 48 (≈ 65.4 µM) | 12 (≈ 16.4 µM) | 1 | 16 (≈ 21.8 µM) | 128 (≈ 174 µM) | > 256 | > 256 | 0.094 |  |  |  |  |  |  |  |  |
| CCC[C@@H]1C[C@@H](C(=O)N[C@@H]([C@H]2O[C@H](SC)[C@H](O)[C@@H](O)[C@H]2O)[C@H](C)Cl)N(C)C1 [CLINDAMYCIN] | 32 (≈ 75.3 µM) | 2 (≈ 4.71 µM) | 6 | 4 (≈ 9.41 µM) | > 256 | > 256 | > 256 | 1 |  |  |  |  |  |  |  |  |
| CC(C)(O/N=C(\C(=O)N[C@@H]1C(=O)N2C(C(=O)[O-])=C(C[n+]3ccccc3)CS[C@H]12)c1csc(N)n1)C(=O)O [CEFTAZIDIME] | > 256 | > 256 | > 256 | > 256 | > 256 | > 256 | > 256 | 16 |  |  |  |  |  |  |  |  |
| Cc1onc(-c2ccccc2)c1C(=O)N[C@@H]1C(=O)N2[C@@H]1SC(C)(C)[C@@H]2C(=O)O [OXACILLIN] | > 256 | 96 (≈ 239 µM) | 48 | > 256 | > 256 | > 256 | > 256 | 4 |  |  |  |  |  |  |  |  |
| CC(=O)OCC1=C(C(=O)O)N2C(=O)[C@@H](NC(=O)Cc3cccs3)[C@H]2SC1 [CEPHALOTHIN] | > 256 | > 256 | > 256 | > 256 | > 256 | > 256 | > 256 | > 256 |  |  |  |  |  |  |  |  |
| O=C(N[C@H](CO)[C@H](O)c1ccc([N+](=O)[O-])cc1)C(Cl)Cl [CHLORAMPHENICOL] | 1 (≈ 3.09 µM) | 0.5 (≈ 1.55 µM) | 0.25 | > 256 | > 256 | 8 (≈ 24.8 µM) | 8 (≈ 24.8 µM) | 0.047 |  |  |  |  |  |  |  |  |
| CN(C)c1cc(NC(=O)CNC(C)(C)C)c(O)c2c1C[C@H]1C[C@H]3[C@H](N(C)C)C(O)=C(C(N)=O)C(=O)[C@@]3(O)C(O)=C1C2=O [TIGECYCLINE] | 0.19 (≈ 0.324 µM) | 0.125 (≈ 0.213 µM) | 0.125 | 0.5 (≈ 0.854 µM) | 0.75 (≈ 1.28 µM) | 0.38 (≈ 0.649 µM) | 0.75 (≈ 1.28 µM) | 0.064 |  |  |  |  |  |  |  |  |
| CN(C)[C@@H]1C(O)=C(C(N)=O)C(=O)[C@@]2(O)C(O)=C3C(=O)c4c(O)cccc4[C@@](C)(O)[C@H]3C[C@@H]12 [TETRACYCLINE] | 192 (≈ 432 µM) | 64 (≈ 144 µM) | 64 | 64 (≈ 144 µM) | > 256 | > 256 | > 256 | 1.5 |  |  |  |  |  |  |  |  |
| NCC[C@H](O)C(=O)N[C@@H]1C[C@H](N)[C@@H](O[C@H]2O[C@H](CN)[C@@H](O)[C@H](O)[C@H]2O)[C@H](O)[C@H]1O[C@H]1O[C@H](CO)[C@@H](O)[C@H](N)[C@H]1O [AMIKACIN] | 1 (≈ 1.71 µM) | 0.5 (≈ 0.854 µM) | 1.5 | 0.5 (≈ 0.854 µM) | 2 (≈ 3.42 µM) | 2 (≈ 3.42 µM) | 2 (≈ 3.42 µM) | 0.125 |  |  |  |  |  |  |  |  |
